Laboratory results taken from ChEMBL document CHEMBL3259682, “Synthesis, β-haematin inhibition, and in vitro antimalarial testing of isocryptolepine analogues: SAR study of indolo[3,2-c]quinolines with various substituents at C2, C6, and N11” (Bioorg Med Chem, 2014).

What was measured:
[1] = tested on: L6; test: Cytotoxicity against rat L6 cells after 70 hrs by Alamar Blue assay; assay type: functional, cell-based; conditions: L6, 70 h
Outline: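 Rat skeletal myoblast L6 cells, 4000 per well, in RPMI 1640 with 1% L-glutamine and 10% fetal bovine serum. Eleven 3-fold serial drug dilutions were tested. Alamar Blue was added for a final 2 h. Fluorescence was read at excitation 536 nm and emission 588 nm. IC₅₀ is the mean of two independent assays.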

[2] = tested on: Plasmodium falciparum; test: Antimalarial activity against erythrocytic stage of chloroquine-sensitive Plasmodium falciparum NF54 after 48 hrs by [3H]-hypoxanthine incorporation assay; assay type: functional, organism-based
Outline: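 ³H-hypoxanthine incorporation against P. falciparum NF54. DMSO stocks at 10 mg/mL were added to cultures in hypoxanthine-free RPMI 1640 with HEPES, NaHCO₃, neomycin and Albumax, using human A⁺ red cells at 2.5% haematocrit and 0.3% parasitaemia. Eleven 3-fold serial dilutions were tested. Incubation was under 4% CO₂/3% O₂/93% N₂. ³H-hypoxanthine was added after 48 h, followed by a further 24 h. Cells were harvested onto glass-fibre filters. IC₅₀ is the mean of two independent assays.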

[3] = Selectivity index, ratio of IC50 for rat L6 cells to IC50 for erythrocytic stage of chloroquine-sensitive Plasmodium falciparum NF54; assay type: toxicity, cell-based; conditions: read-out: Ratio IC50
Outline: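 Selectivity index is the L6 cytotoxicity IC₅₀ divided by the NF54 antiplasmodial IC₅₀. Each IC₅₀ is the mean of two independent assays.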

[4] = Binding affinity to haematin assessed as inhibition of beta-haematin formation after 5 to 6 hrs by pyridine-ferrichrome-based method
Outline: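 Detergent (NP-40) mediated β-haematin formation assay, run manually. Compounds came from 20, 2 and 0.4 mM DMSO stocks, tested at 0–1000 µM final. Haematin was 100 µM final in 0.5 M acetate buffer, pH 4.8. Incubation was 5–6 h at 37 °C. Read-out used the pyridine-ferrichrome method with UV–vis absorbance. IC₅₀ came from sigmoidal dose–response fits.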

IC50 [2] [µM] | IC50 [4] [µM] | SMILES | IC50 [1] [µM] | selectivity ratio [3]
0.0411 | 39.2 | CCN(CC)C(=O)NCCCNc1nc2ccccc2c2[nH]c3ccccc3c12 | 3.57 | 86.8
0.227 | 287 | OCCCNc1nc2ccccc2c2[nH]c3ccccc3c12 | 0.717 | 3.2
0.0313 | 26.6 | Cn1c2ccccc2c2c(NCCCN)nc3ccc(Br)cc3c21 | 0.825 | 26.3
0.0329 | 56.9 | COc1ccc2nc(NCCCN)c3c4ccccc4n(C)c3c2c1 | 0.138 | 4.2
0.0543 | 118 | CS(=O)(=O)NCCCNc1nc2ccccc2c2[nH]c3ccccc3c12 | 1.06 | 19.6
7.39 | > 1000 | Cn1c2ccccc2c2c(Cl)nc3ccccc3c21 | 17.3 | 2.3
0.0314 | 29.5 | Cc1ccc2nc(NCCCN)c3c4ccccc4n(C)c3c2c1 | 0.192 | 6.1
0.0354 | 28 | Cn1c2ccccc2c2c(NCCCN)nc3ccc(Cl)cc3c21 | 0.62 | 17.5
0.274 | 1000 | Cn1c2ccccc2c2c(NCC(C)(C)CN)nc3ccccc3c21 | 0.259 | 0.9
0.0527 | 25.8 | Cn1c2ccccc2c2c(NCCCN)nc3ccc(F)cc3c21 | 0.292 | 5.5
0.0361 | 60.9 | Cc1ccc2nc(NCCCN)c3c4ccccc4[nH]c3c2c1 | 0.322 | 8.9
0.0081 | 19.4 | NCCCNc1nc2ccc(Br)cc2c2[nH]c3ccccc3c12 | 0.891 | 110
0.113 | 148 | c1ccc2c(c1)nc(NCC1CCCO1)c1c3ccccc3[nH]c21 (stereo not drawn) | 2.05 | 18.1
 | 11 | CCN(CC)Cc1cc(Nc2ccnc3cc(Cl)ccc23)ccc1O |  | 
0.317 | 44.1 | COc1ccc(Nc2nc3ccccc3c3[nH]c4ccccc4c23)c(OC)c1 | 15.2 | 48
0.0361 | 62 | NCCCCNc1nc2ccccc2c2[nH]c3ccccc3c12 | 0.739 | 20.5
0.0264 | 62.4 | NCCCN1CCN(CCCNc2nc3ccccc3c3[nH]c4ccccc4c23)CC1 | 1.78 | 67.3
0.0073 | 22.7 | Cn1c2ccccc2c2c(NCCCNC(=O)Nc3ccccc3)nc3ccccc3c21 | 0.108 | 14.8
0.013 | 14.3 | NCCCNc1nc2ccc(F)cc2c2[nH]c3ccccc3c12 | 0.639 | 49.1
 | 30 | CCN(CC)CCCC(C)Nc1ccnc2cc(Cl)ccc12 (stereo not drawn) [CHLOROQUINE] |  | 
0.0409 | 25.9 | CN(C)CCCNc1nc2ccc(Cl)cc2c2c1c1ccccc1n2C | 0.313 | 7.7
0.0932 | > 1000 | CN(C)CCCNc1nc2ccccc2c2c1c1ccccc1n2C | 0.701 | 7.5
0.289 | 22 | O=C(NCCCNc1nc2cccc(Br)c2c2[nH]c3ccccc3c12)Nc1ccccc1 | 3.62 | 12.6
0.141 | 200 | OCCNc1nc2ccccc2c2[nH]c3ccccc3c12 | 0.891 | 6.3
0.0583 | 41.2 | Cn1c2ccccc2c2c(NCC(C)(C)CN)nc3ccc(Br)cc3c21 | 0.576 | 9.9
10.2 | > 1000 | Clc1nc2ccccc2c2[nH]c3ccccc3c12 | 193 | 18.9
